Screening data deposited in PubChem BioAssay by The Scripps Research Institute Molecular Screening Center.
Rows were chosen to be rich in hits. Some 1.9% of all compounds tested hit in one or more screens of this group.
CHRM4 agonist – human M4 muscarinic receptor agonists, primary screen, CHO-K1 cells, Fluo-8 calcium fluorescence; Muscarinic acetylcholine receptor M4 (Homo sapiens), P08173; CHO-K1 hM4/Gqi5; vehicle 0%, full acetylcholine response 100%; activation, % at 3 µM; 360,000 compounds, 0.14% hits; AID 624127, 2012;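 active means activation above the run mean over all test wells plus 3 SD, cut at about 32% in these data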;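 further: peak over basal fluorescence ratio per well then scaled between controls; 0% = DMSO wells and 100% = acetylcholine at EC100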
M4 antag – human M4 muscarinic receptor antagonists, primary screen, CHO cells, Fluo-8 calcium fluorescence; AID 624125, 2012; 360,000 compounds, 0.73% hits; CHO-hM4 cells, ACh EC80; inhibition, % at 3 µM; Muscarinic acetylcholine receptor M4 (Homo sapiens), P08173;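 active means inhibition above its plate's cutoff, the mean inhibition of sample wells plus 3 SD, cut at about 27% in these data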;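 further: 0% = acetylcholine EC80 with DMSO and 100% = DMSO without agonist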
CHRM5 agonist – human M5 muscarinic receptor agonists, primary screen, CHO-K1 cells, Fluo-8 calcium fluorescence. 360,000 compounds, 0.19% hits. AID 624037, 2012. activation, % at 3 µM. Muscarinic acetylcholine receptor M5 (Homo sapiens), P08912. CHO-K1 hM5 cells; 0% DMSO wells, 100% maximal acetylcholine response;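 active means activation above the run's mean over test compounds plus 3 SD, cut at about 23% in these data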;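 further: signal is peak over basal fluorescence ratio across the kinetic read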
Target sequence (P08912 whole entry, looked up): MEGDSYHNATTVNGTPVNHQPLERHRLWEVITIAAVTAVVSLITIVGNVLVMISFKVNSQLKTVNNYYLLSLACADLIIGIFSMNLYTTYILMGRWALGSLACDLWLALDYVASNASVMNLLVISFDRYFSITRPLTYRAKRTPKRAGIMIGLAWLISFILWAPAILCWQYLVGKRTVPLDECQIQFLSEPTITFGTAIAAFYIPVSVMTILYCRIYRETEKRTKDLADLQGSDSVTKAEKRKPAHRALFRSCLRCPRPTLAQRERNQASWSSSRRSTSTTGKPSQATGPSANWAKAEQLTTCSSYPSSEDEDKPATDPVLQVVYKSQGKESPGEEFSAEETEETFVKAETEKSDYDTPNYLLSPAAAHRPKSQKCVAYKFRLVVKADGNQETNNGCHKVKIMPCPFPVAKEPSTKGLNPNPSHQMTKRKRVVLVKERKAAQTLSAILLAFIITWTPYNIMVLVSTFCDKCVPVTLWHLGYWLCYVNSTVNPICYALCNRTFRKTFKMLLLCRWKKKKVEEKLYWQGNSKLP
M4 PAM – human M4 muscarinic receptor positive allosteric modulators, primary screen, CHO-K1 cells, Fluo-8 calcium fluorescence; Muscarinic acetylcholine receptor M4 (Homo sapiens), P08173; CHO-K1 hM4/Gqi5, ACh EC20; 0% = ACh EC20, 100% = maximal ACh; activation, % at 3 µM; 360,000 compounds, 0.4% hits;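 active means activation above its plate's cutoff, the mean activation of sample wells plus 3 SD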
CHRM5 PAM – human M5 muscarinic receptor positive allosteric modulators, primary screen, CHO-K1 cells, Fluo-8 calcium fluorescence | Muscarinic acetylcholine receptor M5 (Homo sapiens), P08912 | CHO-K1 hM5, ACh EC20 PAM; 0% = ACh EC20, 100% = ACh EC100 | activation, % at 3 µM | 360,000 compounds, 0.3% hits | AID 624038, 2012;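 active means activation above the run cutoff, the mean activation of all test compounds plus 3 SD, cut at about 18% in these data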
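Test system: CHO-K1 hM5 cells / Doses: single-point, 3 µM nominal / Times: Post-acetylcholine fluorescence recording 140 s / Technique: Fluo-8 calcium fluorescence / Measure: Max/basal fluorescence ratio as % of EC20–EC100 ACh window / Benchmarks: low control EC20 acetylcholine (0%), high control EC100 acetylcholine (100%) / Replicates: one well per compound, no replicates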
CHRM5 antagonist – human M5 muscarinic receptor antagonists, primary screen, CHO cells, Fluo-8 calcium fluorescence | inhibition, % at 3 µM | CHO-hM5 cells, ACh EC80 | 360,000 compounds, 0.59% hits | AID 624040, 2012 | Muscarinic acetylcholine receptor M5 (Homo sapiens), P08912;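 active means inhibition above a per-plate cutoff, the mean of that plate's test compounds plus 3 SD, cut at about 27% in these data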;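 further: 0% = acetylcholine EC80 with DMSO and 100% = DMSO without agonist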
The depositor's hits bear a star.

SMILES	CHRM4 agonist	M4 antag	CHRM5 agonist	M4 PAM	CHRM5 PAM	CHRM5 antagonist
C=C(C)C(=O)OCC(O)COc1ccc(C(C)(C)c2ccc(OCC(O)COC(=O)C(=C)C)cc2)cc1 (stereo unspecified)	26	32*	12	-14	-17	27*
COc1cc(C(=O)NC(C)CCn2cccn2)ccc1OC1CCN(C(C)=O)CC1 (stereo unspecified)	1	-2	-3	0	-3	0
O=C(/C=C/c1ccc(F)cc1)NC(=S)NNC(=O)[C@H]1C[C@@H]1c1ccccc1	53*	8	13	-9	-13	29*
O=C(O)C1CCN(C(=O)c2cccc3ccccc23)CC1	1	-26	0	18*	5	-7
COc1cccc2c1C(=O)c1c(O)c3c(c(O)c1C2=O)CC(O)(C(C)=O)CC3OC1CC(N(C)C)C(O)C(C)O1 (stereo unspecified)	7	14	19	-2	-1	7
COc1cc(C2NC(=O)N(C)C(C)=C2C(=O)OCc2ccccc2)cc(Br)c1O (stereo unspecified)	3	-6	0	14*	4	-10
O=C(CN1C(=O)C2C3C=CC(C3)C2C1=O)Nc1nncs1 (stereo unspecified)	0	-5	-1	4	1	-4
CCCCn1c(N)c(N(CCOC)C(=O)c2cc(CC)c(C)s2)c(=O)[nH]c1=O	-1	-5	3	10	2	2
N#C/C(=C/c1ccncc1)c1nc2ccccc2s1	21	25	26*	-12	-15	30*
CCNC(=O)CC1C(=O)N(c2ccccc2)C(=O)N1CCC(C)C (stereo unspecified)	0	-4	-2	25*	5	8
CCn1c(C)c(C(C)=O)c(N2CCN(c3ccc(F)cc3)CC2)nc1=S	2	5	-6	11	14	2
O=C(CN1C(=O)CCC1=O)Nc1cccc(NC(=O)CN2C(=O)CCC2=O)c1	1	-10	0	11	19*	-2
C[C@H](NS(=O)(=O)c1ccc(Cl)cc1)C(=O)OCC(=O)Nc1cc(S(=O)(=O)N2CCOCC2)ccc1Cl	8	-2	1	-3	-6	1
COc1ccc(/C=C2\SC(=S)N(C(Cc3ccccc3)C(=O)O)C2=O)cc1 (stereo unspecified)	0	12	-1	-4	-4	11
CCOC(=O)c1[nH]c2ccc(OC)cc2c1C	3	1	1	20	-3	32*
COc1ccc(Cc2noc(CN3CCCC(OCc4ccccn4)C3)n2)cc1OC (stereo unspecified)	3	0	-2	-2	-4	8
C=CCNc1ncnc2c1ncn2[C@H]1CN(Cc2cccs2)C[C@@H](CO)O1	2	-13	0	3	-4	10
O=C(c1ccc(C#CC2(O)CCCCC2)cc1)N1CCN(C(c2ccccc2)c2ccccc2)CC1	2	35*	-10	-25	-14	17
Cc1cccc(C)c1NC(=O)COC(=O)CCc1c[nH]c2ccccc12	2	-2	2	3	-6	3
NS(=O)(=O)c1ccc(CCNC(=O)NC2(C(F)(F)F)Oc3ccccc3O2)cc1	0	7	-13	-7	31*	-12
CCCc1nnc(NC(=O)Cn2c(=O)oc3cc(Br)ccc32)s1	22	-6	39*	-3	5	-3
CCOC(=O)C1=C(C)N(c2ccccc2)C(=O)NC1c1cccc([N+](=O)[O-])c1 (stereo unspecified)	1	75*	-5	-39	-18	39*
CC(O)(c1ccc(F)c(F)c1)c1nc(-c2ccc3ccccc3c2)cs1 (stereo unspecified)	2	4	0	-4	-1	4
Cc1sc[n+](CC(=O)c2ccc(Br)cc2)c1C	0	3	-6	-4	-6	15
CCN(CC)CCC(=O)N1c2ccccc2Sc2ccc(Cl)cc21	1	98*	-1	-18	-19	99*
SMILES	CHRM4 agonist	M4 antag	CHRM5 agonist	M4 PAM	CHRM5 PAM	CHRM5 antagonist
C[C@H](CO)N1C[C@H](C)[C@H](CN(C)S(=O)(=O)c2cccs2)Oc2ccc(NC(=O)Nc3ccc4c(c3)OCO4)cc2CC1=O	1	41*	-2	-16	-2	12
COc1ccc(-c2nc3ccc(Cl)cn3c2Cc2ccc(C)cc2)cc1OC	0	-3	0	11	3	9
CC(=O)Nc1cccc(NC(=O)C2CCCN2C(=O)Nc2cccc(F)c2)c1 (stereo unspecified)	0	-7	1	9	21*	-20
COC(=O)c1ccc(-c2ccc(/C=N/NC(=O)Cc3nnc(N)s3)o2)cc1	1	0	2	-4	-4	7
COc1cc(CNCCO)ccc1OCCc1ccccc1	8	29*	5	20*	5	23
C=CCn1c(SCC(=O)NCCC2=CCCCC2)nc2ccc(Cl)cc2c1=O	1	-14	4	5	30*	2
O=C(NC(=O)c1c(F)cccc1F)Nc1cccc(Oc2ncc(Cl)cn2)c1	1	-14	1	4	0	5
CCN(CC)C(=O)CSc1ccc(C(F)(F)F)cc1[N+](=O)[O-]	2	-7	-2	8	-4	8
CCN(CC)CCNC(=O)c1ccc(NC(=O)c2cccc(S(=O)(=O)N3CCc4ccccc43)c2)cc1	0	61*	-8	-17	-31	83*
CCOc1ccc(/C=C2\SC(=S)NC2=O)cc1OC	3	-2	1	-2	-1	-5
CN(C(=O)c1cccc(NC(=O)Cc2ccc(NC(=O)C3CCCN(S(=O)(=O)c4cccc([N+](=O)[O-])c4)C3)cc2)c1)C1CCC1 (stereo unspecified)	-1	-8	-1	0	5	-13
CCOC(=O)CNC1CC(=O)N(c2ccc(Br)cc2)C1=O (stereo unspecified)	0	1	5	6	21*	-6
CSc1ccc(CN2C(=O)C(C)ON=C2c2ccccc2F)cc1 (stereo unspecified)	4	15	-4	-11	-6	-3
O=C(O)C1CCCCC1C(=O)NCc1ccccc1 (stereo unspecified)	0	2	0	-3	-4	4
COC(=O)COc1ccc(S(=O)(=O)NCc2ccncc2)cc1	18	6	7	-5	-17	28*
